Data set [1] can be described thus: Microscale thermophoresis. The data set is classed as binding. As to conditions: MST; for Hill coefficient / cooperativity factor (n) of binding with CS: Hill fit, n > 1 positive, n < 1 negative cooperativity. The procedure, abridged:
(§1)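 Peptide labeled with 5-FAM at the N-terminus was spun at 14,000 g for 10 min, then used at 200 nM. MST was run at 50% excitation and 40% MST power, room temperature, with 20 s traces. A Hill fit of ΔF_Norm gave Kd and n. n=3 independent runs, mean ± SD.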
Background: Microscale thermophoresis detects binding through changes in fluorescence in a small temperature gradient.

The nature of data set [2]: Microscale thermophoresis. Format: binding. As to conditions: MST, HA titrated up to 2 μM (physiological SF concentration).
For the next data set, the target named is γ-Globulin. In words: Microscale thermophoresis. Format: binding, bovine. As to conditions: MST; for Hill coefficient / cooperativity factor (n) of binding with γ-Globulin: Hill fit. In a few lines: as §1
Data set [3] is classed as in vivo. Conditions: quadriceps and patellar tendon, fat pad; rat, 24 h after IA injection, Cy5 label. The procedure, abridged: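 Healthy male Wistar rats (8–10 weeks, 350–400 g) received 50 μl of 300 μM Cy5-labeled test peptide intra-articularly through the patellar tendon, with saline controls. Legs were flexed to spread the dose, and rats were killed at 24 h. Harvested knee tissues were imaged by confocal microscopy at 10X, with Z-stacks reconstructed to X-Z sections for penetration depth. N=6 joints per treatment.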

For data set [4] the following is noted: solute concentration inside cartilage relative to surrounding bath; cited from earlier work.
For data set [5] the following is noted: over 7-days desorption period; cited from earlier work.
Data set [6] can be described thus: Equilibrium intra-cartilage uptake of CPCs in bovine cartilage explants. As to conditions: 30 μM CPC, 24 h, 37°C; for Intra-cartilage uptake in presence of HA (comparison between CPCs): 3 mg/ml HA; for Intra-cartilage uptake in presence of BSA (comparison between CPCs) / Intra-cartilage equilibrium uptake ratio (RU): 12 mg/ml BSA; for Intra-cartilage equilibrium uptake ratio (RU): Healthy (simulated) SF: 3 mg/ml HA, 0.1 mg/ml DLPC in PBS pH 7.4, bath fluorescence, mean, n >= 6; for Reduction of intra-cartilage uptake in Healthy SF relative to PBS: Healthy SF vs PBS.

Turning to (AK)7AFAFAF [CPC +F], in data set [1], the “Binding with CS-GAG compared with CPC +N” value is “stronger binding” and the “Hill coefficient / cooperativity factor (n) of binding with CS” value was 1.6.
As for (AK)7ANANAN [CPC +N], the “Hill coefficient / cooperativity factor (n) of binding with CS” value in data set [1] is given as 0.8.
As to RRRR(AARRR)3 R [CPC +14A], the “Binding with HA as ligand” value in data set [2] is on record as “completely unbound”. Moreover, at γ-Globulin, the “Kd with γ-Globulin, fold lower than that of CPC +14N” value was 1.8 x and the “Hill coefficient / cooperativity factor (n) of binding with γ-Globulin” value is recorded as 0.67. The “Confocal fluorescence signal in less GAG-rich tissues” value in data set [3] was “weak fluorescence signal”. In data set [4], the Intra-cartilage uptake is on record as 350. The Retained within cartilage in data set [5] is listed as greater than 95%. Moreover, in data set [6], the “Intra-cartilage uptake in presence of HA (comparison between CPCs)” value was “no significant difference”, the “Intra-cartilage uptake in presence of BSA (comparison between CPCs)” value was “no significant difference” and the “Reduction of intra-cartilage uptake in Healthy SF relative to PBS” value was 4.5 x. Besides, the “Intra-cartilage equilibrium uptake ratio (RU)” value in data set [6] (12 mg/ml γ-Globulin) is given as 80.
For RRRR(NNRRR)3 R [CPC +14N], the “Hill coefficient / cooperativity factor (n) of binding with CS” value in data set [1] worked out at 1.6. Moreover, the “Binding with HA as ligand” value in data set [2] is on record as “completely unbound”. Besides, the “Hill coefficient / cooperativity factor (n) of binding with γ-Globulin” value in the data set on γ-Globulin was determined as 0.67. Besides, in data set [3], the “Confocal fluorescence signal in less GAG-rich tissues” value is recorded as “weak fluorescence signal”. In data set [6] (0.1 mg/ml DLPC), the “Intra-cartilage uptake in presence of phospholipids (DLPC), comparison” value is “higher uptake than CPC +14A”. Further, in data set [6], the “Intra-cartilage uptake in presence of HA (comparison between CPCs)” value was “no significant difference”, the “Intra-cartilage uptake in presence of BSA (comparison between CPCs)” value is recorded as “no significant difference” and the “Reduction of intra-cartilage uptake in Healthy SF relative to PBS” value amounted to 2.7 x. Moreover, in data set [6] (12 mg/ml γ-Globulin), the “Intra-cartilage uptake relative to CPC +14A (fold higher)” value stood at 2.8 x and the “Intra-cartilage equilibrium uptake ratio (RU)” value is on record as 120. In addition, in data set [6] (Healthy SF), the “Intra-cartilage uptake relative to CPC +14A (fold higher)” value was found to be 1.5 x. Moreover, the “Intra-cartilage uptake relative to CPC +14A (fold higher)” value in data set [6] (OA SF) is given as 2 x.

Values taken from paper PMC10441566 (Acta biomaterialia, 2022).
